{"source": "paper PMC6728149", "about": "(Science signaling, 2019)", "type_in_all_cases": "cell-based, human", "key": {"CDK9": {"test_system": "CDK9", "assay": "pPol II", "conditions": "MIA PaCa-2 cells, 6 hours", "procedure,_shortened": "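After 6 h compound exposure, MIA PaCa-2 lysates were made in 1% Triton buffer, pH 7.4, with protease and phosphatase inhibitors, cleared at 18,000 x g, 15 min, 4 °C, and quantified by Bradford. pPol II and MCL-1 were immunoblotted as CDK9 signaling read-outs.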"}, "EGFP-MYC": {"test_system": "EGFP-MYC", "assay": "GPS-MYC degradation screen", "conditions": "6 hours; for effect on EGFP-MYC stability in the GPS-MYC screen: 20 μM", "procedure,_shortened": "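MIA PaCa-2 cells were lentivirally transduced with DsRed-IRES-EGFP-MYC and selected with 2 μg/ml puromycin. Frozen stocks were thawed, grown 2 days, then plated at 20,000 cells/well in 384-well plates. Next day, compound was given in DMEM/2% FBS for 6 h. Controls were DMSO, cycloheximide (final 7.5 μg/ml) and MG132 (final 3.75 μM). Cells were detached with Accumax (20 min, 37 °C) and read by plate flow cytometer for EGFP/DsRed. Values were normalized to control wells; run in duplicate.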"}, "MYC": {"test_system": "MYC", "assay": "MYC protein levels by immunoblot in MIA PaCa-2 cells", "conditions": "6 hours"}, "CDK8/19": {"test_system": "CDK8/19", "assay": "pSTAT1", "conditions": "MIA PaCa-2 cells", "procedure,_shortened": "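CDK8/19 inhibition in compound-treated MIA PaCa-2 cells was read as pSTAT1 by immunoblot. Lysis was in 1% Triton buffer (25 mM Tris pH 7.4) with protease and phosphatase inhibitors; clarification was at 18,000 x g, 15 min, 4 °C. Blots are representative of at least three independent experiments.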"}, "MYC Ser^62": {"test_system": "MYC Ser^62", "assay": "pMYC Ser62 immunoblot in MIA PaCa-2 cells", "conditions": "30 min", "procedure,_shortened": "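MIA PaCa-2 cells were exposed to CDK9 inhibitors for 30 min. Lysates were cleared at 18,000 x g, 15 min, 4 °C, and protein was quantified by Bradford. pMYC Ser62 and total MYC were immunoblotted.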"}, "MYC mRNA": {"test_system": "MYC mRNA", "assay": "MYC mRNA by qPCR", "conditions": "MIA PaCa-2 cells", "procedure,_shortened": "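MIA PaCa-2 cells were compound-treated (6 h where stated). MYC mRNA was measured by qPCR, normalized to GAPDH or BACT mRNA, and analysed by the ddCT method.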"}}, "note": "Entries after “also recorded” stand apart in the source; their conditions may differ."}
{"smiles": "CCOc1cc(N2CCC(O)CC2)ccc1Nc1ncc2c(n1)N(C)c1ccccc1C(=O)N2C", "note": "[XMD8–92]", "values": [{"measurement": "phosphorylation of RNA polymerase II (pPol II) at S2", "setting": "CDK9", "result": "did not reduce phosphorylation of the CDK9 substrate Pol II"}]}
{"smiles": "CN(C)CCOc1ccc(-c2nc(-c3ccncc3)c(-c3ccc4c(c3)CC/C4=N\\O)[nH]2)cc1.Cl.O", "note": "[UNC10112687]", "values": [{"measurement": "effect on EGFP-MYC stability in the GPS-MYC screen", "setting": "EGFP-MYC", "result": "destabilized MYC"}]}
{"smiles": "S=C(NCc1ccc2c(c1)OCO2)N1CCN(c2ncnc3c2oc2ccccc23)CC1", "note": "[amuvatinib]", "values": [{"measurement": "endogenous MYC protein levels", "setting": "MYC", "result": "did not increase endogenous MYC in a dose-dependent manner; also recorded: failed to cause a dose-dependent loss of endogenous MYC protein"}]}
{"smiles": "COc1cc(N2CCN(C)CC2)ccc1Nc1nccc(-c2cn(C)c3cnccc23)n1", "note": "[AZ191]", "values": [{"measurement": "endogenous MYC protein levels", "setting": "MYC", "result": "failed to cause a dose-dependent loss of endogenous MYC protein"}]}
{"smiles": "CN1CCN(C(=O)c2ccc3cc(CCNc4ncnc5ccc(C#N)cc45)ccc3c2)CC1", "note": "[Senexin B]", "values": [{"measurement": "endogenous MYC protein levels", "setting": "MYC", "result": "but not MYC protein levels"}, {"measurement": "pSTAT1 (phosphorylation of STAT1 at S727)", "setting": "CDK8/19", "result": "reduction in pSTAT1"}, {"measurement": "MCL-1 protein levels", "setting": "CDK9", "result": "absence of a reduction in MCL-1"}]}
{"smiles": "CC(C)(C)c1cnc(CSc2cnc(NC(=O)C3CCN(CC(=O)NCCOCCOCCOCCNc4cccc5c4C(=O)N(C4CCC(=O)NC4=O)C5=O)CC3)s2)o1", "note": "(stereo not shown) [THAL-SNS-032]", "values": [{"measurement": "MYC phosphorylation at Ser^62", "setting": "MYC Ser^62", "result": "decreased MYC phosphorylation at Ser^62"}]}
{"smiles": "O=C(Nc1n[nH]c2nc(-c3ccco3)c(Br)cc12)C1CC1", "note": "[UNC10112671]", "values": [{"measurement": "effect on EGFP-MYC stability in the GPS-MYC screen", "setting": "EGFP-MYC", "result": "stabilized MYC"}]}
{"smiles": "COc1ncc2cc(C(=O)Nc3cc(C(=O)NCc4cccc(Cl)c4)ccc3Cl)c(=O)[nH]c2n1", "note": "[TC-S 7004]", "values": [{"measurement": "endogenous MYC protein levels", "setting": "MYC", "result": "failed to cause a dose-dependent loss of endogenous MYC protein"}]}
{"smiles": "COC(=O)Nc1nc2ccc(Oc3ccc(NC(=O)Nc4ccccc4)cc3)cc2[nH]1", "note": "[UNC10112731]", "values": [{"measurement": "MYC mRNA levels", "setting": "MYC mRNA", "result": "not due to increased transcription"}, {"measurement": "effect on EGFP-MYC stability in the GPS-MYC screen", "setting": "EGFP-MYC", "result": "increased EGFP-MYC without affecting DsRed"}, {"measurement": "EGFP-MYC and endogenous MYC levels in GPS-MYC cells", "setting": "EGFP-MYC; secondary validation, flow cytometry and immunoblot", "result": "dose-dependent increase in EGFP-MYC and endogenous MYC levels"}]}
